These results are taken from ChEMBL document CHEMBL1128270 (J Med Chem, 1995).

The target in assay [1] is T1, 5-hydroxytryptamine receptor 1A (Rattus norvegicus, UniProt P19327).
T1 sequence (P19327 whole entry): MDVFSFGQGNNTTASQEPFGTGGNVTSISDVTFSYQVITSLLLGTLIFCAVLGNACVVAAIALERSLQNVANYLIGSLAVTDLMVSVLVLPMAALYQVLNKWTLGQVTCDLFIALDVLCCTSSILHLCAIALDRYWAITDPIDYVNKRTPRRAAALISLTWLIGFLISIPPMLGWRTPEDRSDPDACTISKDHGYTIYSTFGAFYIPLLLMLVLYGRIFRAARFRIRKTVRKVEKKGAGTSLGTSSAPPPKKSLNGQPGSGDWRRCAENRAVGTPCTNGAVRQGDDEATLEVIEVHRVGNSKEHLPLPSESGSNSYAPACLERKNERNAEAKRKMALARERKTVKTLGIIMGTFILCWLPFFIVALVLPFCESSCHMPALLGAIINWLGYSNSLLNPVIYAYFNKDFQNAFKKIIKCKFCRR
As to the kind of experiment: In vitro binding affinity measured on serotonin 5-hydroxytryptamine 1A receptor using [3H]8-OH-DPAT as radioligand.

For assay [2], the target named is T2, Adrenergic receptor alpha-1 (Rattus norvegicus, UniProt P15823+P23944+P43140).
T2 sequence (P15823 whole entry): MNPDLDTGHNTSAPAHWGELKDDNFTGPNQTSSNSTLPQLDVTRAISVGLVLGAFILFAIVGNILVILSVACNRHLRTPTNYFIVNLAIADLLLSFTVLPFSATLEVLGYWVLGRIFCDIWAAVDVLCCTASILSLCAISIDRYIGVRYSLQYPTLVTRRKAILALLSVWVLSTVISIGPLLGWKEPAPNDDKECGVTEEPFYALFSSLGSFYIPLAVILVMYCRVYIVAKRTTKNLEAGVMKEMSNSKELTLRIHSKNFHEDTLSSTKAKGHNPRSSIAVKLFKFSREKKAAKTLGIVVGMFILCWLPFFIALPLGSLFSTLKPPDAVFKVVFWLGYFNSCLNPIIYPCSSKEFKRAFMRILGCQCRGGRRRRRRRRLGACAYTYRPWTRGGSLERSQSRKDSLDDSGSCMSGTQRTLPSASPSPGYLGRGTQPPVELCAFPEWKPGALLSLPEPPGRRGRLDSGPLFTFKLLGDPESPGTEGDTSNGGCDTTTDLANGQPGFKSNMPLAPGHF
T2 sequence (P23944 whole entry): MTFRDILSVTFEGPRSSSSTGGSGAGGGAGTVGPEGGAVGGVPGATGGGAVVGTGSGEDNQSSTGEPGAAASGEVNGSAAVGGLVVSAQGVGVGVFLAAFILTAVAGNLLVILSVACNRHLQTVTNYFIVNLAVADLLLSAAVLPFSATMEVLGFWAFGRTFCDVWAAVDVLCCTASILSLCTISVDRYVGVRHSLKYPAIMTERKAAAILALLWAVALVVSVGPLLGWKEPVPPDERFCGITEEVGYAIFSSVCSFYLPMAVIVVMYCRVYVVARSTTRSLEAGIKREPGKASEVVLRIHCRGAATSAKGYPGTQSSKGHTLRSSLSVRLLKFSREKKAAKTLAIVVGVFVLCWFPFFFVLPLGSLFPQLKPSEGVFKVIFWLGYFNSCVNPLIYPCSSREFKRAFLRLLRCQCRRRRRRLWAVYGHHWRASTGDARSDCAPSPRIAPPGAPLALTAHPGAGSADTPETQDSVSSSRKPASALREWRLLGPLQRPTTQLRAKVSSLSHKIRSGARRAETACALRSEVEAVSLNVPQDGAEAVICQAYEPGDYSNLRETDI
T2 sequence (P43140 whole entry): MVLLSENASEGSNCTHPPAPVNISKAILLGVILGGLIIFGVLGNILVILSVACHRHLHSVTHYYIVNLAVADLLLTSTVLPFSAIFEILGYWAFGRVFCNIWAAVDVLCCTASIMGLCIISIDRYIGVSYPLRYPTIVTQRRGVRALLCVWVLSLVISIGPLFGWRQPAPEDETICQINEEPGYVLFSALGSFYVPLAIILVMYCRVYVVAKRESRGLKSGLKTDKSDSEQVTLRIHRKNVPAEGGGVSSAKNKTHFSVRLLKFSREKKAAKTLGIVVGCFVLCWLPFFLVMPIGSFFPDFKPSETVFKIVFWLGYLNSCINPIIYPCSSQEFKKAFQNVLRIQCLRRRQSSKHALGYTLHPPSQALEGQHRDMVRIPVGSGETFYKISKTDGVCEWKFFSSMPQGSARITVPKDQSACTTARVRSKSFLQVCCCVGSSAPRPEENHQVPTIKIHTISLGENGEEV
Put plainly: In vitro binding affinity measured on alpha-1 adrenergic receptor using [3H]prazosin as radioligand. It counts as protein assay.

Assay [3] has as its target Serotonin 2 (5-HT2) receptor (Rattus norvegicus, UniProt P30994+P08909+P14842). As to the kind of experiment: In vitro binding affinity measured on serotonin 5-hydroxytryptamine 2 receptor using [3H]ketanserin as radioligand. It counts as protein assay.
Assay [4] in a line: Selectivity ratio of IC50 value against D-2 receptor to that of 5-HT1A receptor. The method, boiled down: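 Ratio of the D-2 IC50 to the 5-HT1A IC50. […] Each IC50 came from 7–9 concentrations in triplicate over 2–4 experiments (EBDA).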
The target in assay [5] is D(2) dopamine receptor (Rattus norvegicus, UniProt P61169). As to the kind of experiment: In vitro binding affinity measured on dopamine receptor D2 using [3H]spiroperidol as radioligand. The method, boiled down:
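IC50 came from 7–9 drug concentrations in triplicate, over 2–4 independent experiments, analysed with EBDA. Specific binding exceeded 75% of total.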

Assay [6] has as its target Serotonin 1a (5-HT1a) receptor/Adrenergic receptor alpha-1 (Rattus norvegicus) (UniProt P15823+P23944+P43140+P19327). As to the kind of experiment: Selectivity ratio of IC50 value against alpha-1 receptor to that of 5-HT1A receptor. It is filed as protein assay. The procedure, abridged:
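Ratio of the α1 IC50 to the 5-HT1A IC50 ([3H]-8-OH-DPAT, rat cortex). For α1, male Sprague-Dawley rat cortex membranes were prepared in 50 mM Tris-HCl pH 7.7 with 10 μM pargyline and 0.1% ascorbate.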

For assay [7], the species on record is Cavia porcellus. Put plainly: Selectivity as the ratio of IC50 value against sigma receptor to that of 5-HT1A receptor. The procedure, abridged:
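Ratio of the σ IC50 to the 5-HT1A IC50. For σ, a P2 membrane fraction was prepared from whole male guinea pig brain without cerebellum in 50 mM Tris-HCl pH 7.4. [3H]DTG was 0.90 nM final, incubated 90 min at 25 °C, then filtered and counted. IC50 values came from 7–9 concentrations in triplicate (EBDA).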

pIC50: −log10 of the molar value.

Chain of D(2) dopamine receptor (P61169 whole entry): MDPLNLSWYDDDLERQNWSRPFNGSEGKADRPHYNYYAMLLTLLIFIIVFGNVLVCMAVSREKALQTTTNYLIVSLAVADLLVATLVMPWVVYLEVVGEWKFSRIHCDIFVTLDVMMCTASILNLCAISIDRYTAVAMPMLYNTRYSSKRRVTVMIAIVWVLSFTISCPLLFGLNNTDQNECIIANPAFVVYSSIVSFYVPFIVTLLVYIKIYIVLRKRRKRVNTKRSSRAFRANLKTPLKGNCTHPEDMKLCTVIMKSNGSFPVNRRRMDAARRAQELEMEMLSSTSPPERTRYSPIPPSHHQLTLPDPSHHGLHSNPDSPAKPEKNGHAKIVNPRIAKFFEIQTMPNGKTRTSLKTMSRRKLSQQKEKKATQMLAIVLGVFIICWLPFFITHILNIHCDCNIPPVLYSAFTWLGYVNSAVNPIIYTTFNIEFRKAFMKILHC

Usually pIC50 stands for the IC50 on a negative log10 scale, so that one unit is a factor of ten. Broadly, the IC50 is the point on the concentration scale where inhibition reaches its midpoint. With `COc1ccc2c(c1)C(CCCN1CCN(c3cccc(C(F)(F)F)c3)CC1)=CCC2`, the pIC50 in assay [1] is 6.86; in assay [5], 5.89. Moreover, the IC50 in assay [2] is reported as 3070 nM; in assay [3] it was 1170 nM. For the same compound, the Selectivity in assay [4] came out at 9.4; in assay [6] it was 22.

As to `COc1ccc2c(c1)C(SCCN1CCN(c3ccccc3OC)CC1)CCC2` (stereo not drawn), the results for the pIC50 in assay [1] and in assay [5] were 8.23 and 7.30, respectively. For the same compound, the IC50 in assay [2] is reported as 116 nM; in assay [3] it was 111 nM. Also, the Selectivity in assay [7] is 20; in assay [4] it was 8.5; in assay [6] it was 20.

As for `COc1cccc2c1CCCC2CCCN1CCN(c2ccccn2)CC1` (stereo not drawn), the figures for the pIC50 in assay [1] and in assay [5] were 9.24 and 6.75, respectively. Besides, the IC50 in assay [2] was found to be 31.4 nM; in assay [3] it was 331 nM.

As for `COc1ccc2c(c1)C(CCCCN1CCN(c3ccccc3OC)CC1)=CCC2`, the pIC50 in assay [1] is 8.82; in assay [5] it was 7.97. In addition, the half-maximal inhibitory concentration (IC50) in assay [2] worked out at 15.3 nM; in assay [3], 209 nM.

On to `COc1ccccc1N1CCN(CCNC2CCCc3c(OC)cccc32)CC1` (stereo not drawn), for which the pIC50 was 8.15 in assay [1] and 6.21 in assay [5]. For the same compound, the IC50 in assay [2] is 149 nM; in assay [3], 3340 nM. Besides, the Selectivity came to 22 in assay [7], 88 in assay [4] and 21 in assay [6].

On to `COc1ccccc1N1CCN(CCCCC2=CCCc3c(OC)cccc32)CC1`, for which the values for the negative-log IC50 (pIC50) in assay [1] and in assay [5] were 7.89 and 5.23, respectively. Besides, the IC50 in assay [2] was determined as 96.2 nM. Moreover, the Selectivity in assay [4] amounted to 455; in assay [6], 7.4.

Turning to `COc1ccc2c(c1)C(CCCCN1CCN(c3ccccc3OC)CC1)CCC2` (stereo not drawn), the pIC50 in assay [1] was 8.05; in assay [5] it was 7.29. The IC50 in assay [2] turned out to be 78.5 nM; in assay [3], 329 nM.

Take `COc1cccc2c1CCC/C2=C\CCN1CCN(c2ccccn2)CC1`: the pIC50 in assay [1] was 9.46; in assay [5] it was 6.82. Besides, the IC50 came out at 72.2 nM in assay [2] and 417 nM in assay [3].

For `COc1cccc2c1CCC=C2CCCN1CCN(c2ccccn2)CC1`, the pIC50 was 8.85 in assay [1] and 6.92 in assay [5]. The IC50 in assay [2] is 123 nM; in assay [3], 205 nM.

In the case of `COc1ccccc1N1CCN(CCCC2CCCc3ccsc32)CC1` (stereo not drawn), the pIC50 is 8.95 in assay [1] and 7.62 in assay [5]. Moreover, the IC50 in assay [2] was found to be 1.26 nM; in assay [3] it was 147 nM.

Turning to `COc1cccc2c1CCCC2CCCN1CCN(c2cccc(C(F)(F)F)c2)CC1` (stereo not drawn), the pIC50 in assay [1] was 6.84; in assay [5] it was 6.33. Also, in assay [2], the IC50 was determined as 7170 nM. In addition, the Selectivity in assay [4] is 3.2; in assay [6] it was 49.

On to `COc1cccc2c1CCC=C2CCCN1CCN(c2ccccc2)CC1`, for which the IC50 came to 49 nM in assay [2] and 204 nM in assay [3]. This compound also had a pIC50 in assay [5] of 6.52.

As to `COc1ccccc1N1CCN(CCCCC2CCCc3c(OC)cccc32)CC1` (stereo not drawn), the pIC50 was 8.76 in assay [1] and 7.81 in assay [5]. For the same compound, the IC50 in assay [2] is reported as 78.3 nM. Moreover, the values for the Selectivity in assay [4] and in assay [6] were 8.9 and 45, respectively.

`COc1ccc2c(c1)C(CCCN1CCN(c3ccccc3OC)CC1)CCC2` (stereo not drawn): the pIC50 in assay [1] is 8.82; in assay [5], 7.29. Further, the IC50 in assay [2] is listed as 43.2 nM; in assay [3], 220 nM.

For `COc1cccc2c1CCC=C2CCCN1CCN(c2cccc(C(F)(F)F)c2)CC1`, the pIC50 is 7.25 in assay [1] and 6.19 in assay [5]. The IC50 in assay [2] is 278 nM; in assay [3], 2370 nM. Also, the Selectivity in assay [4] was 12; in assay [6], 5.

Regarding `COc1cccc2c1CCCC2CCCN1CCN(c2ccccc2)CC1` (stereo not drawn), the results for the pIC50 in assay [1] and in assay [5] were 9.44 and 7.01, respectively. Also, the IC50 is 78.8 nM in assay [2] and 170 nM in assay [3].

As to `COc1ccccc1N1CCN(CCCC2=CCCc3c(OC)cccc32)CC1`, the pIC50 in assay [1] was 8.06; in assay [5], 7.76. Further, the IC50 stood at 32.3 nM in assay [2] and 770 nM in assay [3]. The Selectivity is 3.8 in assay [7], 2 in assay [4] and 3.7 in assay [6].

Consider `COc1ccccc1N1CCN(CCSC2CCCc3c(OC)cccc32)CC1` (stereo not drawn), for which the pIC50 in assay [1] was 8.97; in assay [5] it was 8.11. The same compound showed an IC50 in assay [2] of 120 nM. Moreover, the Selectivity was 7.3 in assay [4] and 111 in assay [6].

On to `COc1ccccc1N1CCN(CC/C=C2\CCCc3c(OC)cccc32)CC1`, for which the pIC50 in assay [1] is 9.28; in assay [5], 7.95. Moreover, the IC50 in assay [2] is reported as 6 nM; in assay [3] it was 667 nM. The results for the Selectivity in assay [7], in assay [4] and in assay [6] were 100, 22 and 12, respectively.

With `COc1ccc2c(c1)C(CCCN1CCN(c3ccccc3)CC1)CCC2` (stereo not drawn), the pIC50 in assay [1] is 8.03; in assay [5] it was 7.55. Also, the IC50 in assay [2] is reported as 184 nM. The figures for the Selectivity in assay [4] and in assay [6] were 3 and 20, respectively.

Take `COc1ccccc1N1CCN(CCCC2CCCc3c(OC)cccc32)CC1` (stereo not drawn): the negative-log IC50 (pIC50) in assay [1] was 9.49. Moreover, the IC50 in assay [2] is recorded as 1.94 nM; in assay [3] it was 358 nM.

As to `COc1ccccc1N1CCN(CCCC2CCCc3ccccc32)CC1` (stereo not drawn), the pIC50 is 9.41 in assay [1] and 7.61 in assay [5]. Besides, the 50% inhibitory concentration (IC50) in assay [2] was found to be 0.14 nM; in assay [3], 155 nM. In addition, the values for the Selectivity in assay [4] and in assay [6] were 63 and 0.36, respectively.

In the case of `COc1ccc2c(c1)C(CCCN1CCN(c3ccccc3)CC1)=CCC2`, the values for the pIC50 in assay [1] and in assay [5] were 6.83 and 6.11, respectively. In addition, the values for the IC50 in assay [2] and in assay [3] were 157 nM and 119 nM, respectively.
